Data taken from publication PMC6237275 (Chemical science, 2013).
Residues, ends and D or L forms follow the SMILES beside them.

How the values were obtained:
CtBP1 (His–CtBP1) = CtBP1 (His–CtBP1) (Homo sapiens, UniProt Q13363); assay: FRET-based CtBP1/NADH-binding assay
MCF-7 cells [1] = assay: Time-lapse video microscopy, peptide in medium, MCF-7; assay type: cell-based
Procedure, shortened: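 Cell-penetrating peptide or TAT alone goes into the medium of asynchronous MCF-7 cultures, imaged by time-lapse microscopy every 30 min for 65 h. Each cell's first mitosis is scored for abnormality (prolonged rounding, failed cytokinesis, death), with time in mitosis per cell. Total cell number increase is taken over the first 48 h. Fisher's exact test; experiments repeated at least twice.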

MCF-7 cells [2] = assay: Microinjection and time-lapse video microscopy, MCF-7; assay type: cell-based
Procedure, shortened: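 MCF-7 cells are synchronized 48 h in 0.1% FCS, then released with 10% serum. At 20 h post-release, cells are microinjected in PBS with 70 kDa FITC-dextran (1 μg μL−1) plus peptide (50 μM) or GST-fusion protein (1 μg μL−1). Controls are FITC-dextran alone or non-injected cells. Time-lapse images every 30 min; first mitosis scored for abnormality and duration. Fisher's exact test.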

[3] = test system: CtBP2 homodimerization (CtBP2 fused to 434 repressor); assay: CtBP2 reverse two-hybrid system; assay type: cell-based; details: arabinose-induced peptide production; 50 μM IPTG; minimal (selective) media
GST–CtBP1 / His–CtBP1 = assay: GST pull down assay; assay type: biochemical; details: presence of NADH; 50 mM Tris–HCl pH 7.2 pull-down buffer
Procedure, shortened: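 Recombinant GST-CtBP1 and His-CtBP1 are expressed in E. coli and purified on glutathione or nickel resin, with 30 min 0.25 mM pyruvate on-resin to oxidize bound NADH. 10 mg mL−1 bacterial lysate blocks nonspecific binding.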

MDA-MB-453 cells = assay: Microinjection and time-lapse video microscopy, MDA-MB-453; assay type: cell-based; details: microinjected 50 μM
[4] = test system: CtBP1 homodimerization (CtBP1 fused to 434 repressor); assay: CtBP1 reverse two-hybrid system; assay type: cell-based; details: for Target (homodimerization disrupted in RTHS): CtBP1 and CtBP2 RTHS, SICLOPPS; for Rank (top 3 CtBP1/CtBP2 inhibitors identified by SICLOPPS): ranked by drop spotting, CtBP1/CtBP2 RTHS
Procedure, shortened: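 E. coli reverse two-hybrid hosts carry SICLOPPS cyclic peptide library plasmids; only clones whose peptide disrupts CtBP homodimerization survive on selective media. For CtBP1, 104 surviving colonies were picked, and their plasmids were isolated and retransformed into the CtBP1 RTHS. For drop-spotting, 2.5 μL of serial cell dilutions go onto selective plates with and without […].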

lactate dehydrogenase = assay: Lactate dehydrogenase activity; assay type: biochemical; details: at concentrations of up to 100 μM
breast cancer cells = details: ref [31]; cited from earlier work
colon cancer cells = details: ref [36]; cited from earlier work
CtBPs = details: high concentrations of MTOB; ref [37]; cited from earlier work
His–CtBP1 = assay: Size exclusion chromatography of His–CtBP1; assay type: biochemical; details: increasing concentrations of NADH; Superdex 200, PBS
MCF-7 cells [5] = assay: Micronuclei assay, MCF-7; assay type: cell-based; details: up to 100 μM TAT; 48 h; >400 cells scored
Procedure, shortened: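 Peptides are added to the medium of asynchronous MCF-7 cultures, and cells are fixed after 48 h for micronuclei counting, with >400 cells scored per point. Data are mean ± SEM of triplicate wells from a representative of at least two independent experiments. One-way ANOVA with Tukey's post hoc test.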

[6] = test system: CtBP1/CtBP2 dimerization (CFP–CtBP1, YFP–CtBP2) in COS-7 cells; assay: CtBP cellular compartmentalization assay; assay type: cell-based; details: 100 μM
Procedure, shortened: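 COS-7 cells transfected with CFP–CtBP1 (pSCFP3A-based) and YFP–CtBP2 (pSYFP2-based) expression vectors. Test compound as TAT conjugate (100 μM) or 100 μM TAT added to medium. Expression and co-localization were imaged by fluorescence microscopy, and cells were scored by line analysis for cytoplasmic CFP–CtBP1, with cell numbers counted. Fisher's exact test on contingency tables versus TAT-treated cells.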

CSCC[C@@H]1NC(=O)[C@H](CCCNC(=N)N)NC(=O)[C@H](C(C)C)NC(=O)[C@H](C(C)C)NC(=O)[C@H]([C@@H](C)O)NC(=O)[C@H](Cc2c[nH]c3ccccc23)NC(=O)CNC(=O)[C@H](CO)NC(=O)[C@H](Cc2ccc(O)cc2)NC1=O [CP61] (cyclo(GWTVVRMYS))
Reduction of NADH-dependent FRET signal (CtBP1–NADH interaction) (CtBP1 (His–CtBP1); excitation 285 nm, emission 425 nm, 300 nM His–CtBP1, room temperature): reduced upon addition of CP61, in a dose-dependent manner | Mechanism of inhibition of NADH-binding (CtBP1 (His–CtBP1); maximum FRET signal at saturating NADH reduced in a CP61-dependent manner): allosteric mechanism for inhibition of NADH-binding | Concentration inhibiting the cellular function of CtBPs (MCF-7 cells [1]; in cells (discussion summary)): 50 µM | Mitoses that were aberrant (MCF-7 cells [2]; microinjected 50 μM, MCF-7, control-injected 10.2%, P < 0.0001 (Fig. 8a)): 50.8% | Mean length of time in mitosis (MCF-7 cells [2]; microinjected 50 μM, MCF-7, control-injected 1.9 h (Fig. 8b)): 4 h | Survival on selective media / disruption of CtBP2 homodimerization [3]: Restoration of growth with arabinose | Disruption of NADH-dependent association between GST–CtBP1 and His–CtBP1 (GST–CtBP1 / His–CtBP1): disrupted | Length of time in mitosis (in words) (MDA-MB-453 cells; MDA-MB-453 (Fig. 8b)): did not affect the length of time MDA-MB-453 cells spent in mitosis | Percentage of mitoses that were aberrant (in words) (MDA-MB-453 cells; MDA-MB-453, P > 0.05 compared to control-injected): did not significantly affect the percentage of mitoses that were aberrant | Target (homodimerization disrupted in RTHS) [4]: CtBP1/CtBP2 | Survival on selective media / disruption of CtBP1 homodimerization ([4]; arabinose-induced peptide production, 50 μM IPTG, minimal (selective) media): Restoration of growth with arabinose | Rank (top 3 CtBP1/CtBP2 inhibitors identified by SICLOPPS) [4]: 1 | Effect on activity of lactate dehydrogenase (lactate dehydrogenase): no effect

CSCCC(=O)C(=O)O [MTOB, 2-keto-4-methylthiobutyrate]
Repression of multiple CtBP-targeted genes (breast cancer cells): reverse the repression of multiple CtBP-targeted genes in breast cancer cells | Repression of pro-apoptotic gene BIK (colon cancer cells): reverse the repression of the pro-apoptotic gene BIK in colon cancer cells | Recruitment of CtBPs to target promoters (CtBPs): inhibiting the recruitment of CtBPs to target promoters

NC(=O)C1=CN([C@@H]2O[C@H](COP(=O)(O)OP(=O)(O)OC[C@H]3O[C@@H](n4cnc5c(N)ncnc54)[C@H](O)[C@@H]3O)[C@@H](O)[C@H]2O)C=CC1 [NADH]
Monomer to dimer shift of CtBP1 (His–CtBP1): shifted to a peak corresponding to dimeric CtBP1 in a dose-dependent manner

GRKKRRQRRRPPQ [TAT]
Increase in cell numbers (MCF-7 cells [1]; 50 μM, 48 hours): 111% | Cells containing micronuclei (MCF-7 cells [5]): Approximately 7% | Nuclear co-localization of CtBPs [6]: showed the expected co-localization with YFP–CtBP2 in the nucleus

GST–CtBP^DD: construct encoding the central dimerization domain (110–359) of CtBP2
Cells with aberrant mitosis phenotype (MCF-7 cells [2]; protein injected at 1 μg μL−1 in PBS, MCF-7 (Fig. 7e)): 45% | Time in mitosis (in words) (MCF-7 cells [2]; protein injected at 1 μg μL−1 in PBS, MCF-7 (Fig. 7f)): increased the time in mitosis, in line with that observed in CP61-treated cells

SGW PLSTWY (head to tail) [CP68]
Target (homodimerization disrupted in RTHS) [4]: CtBP1/CtBP2 | Rank (top 3 CtBP1/CtBP2 inhibitors identified by SICLOPPS) [4]: 2

SGW RLIRLY (head to tail) [CP65]
Target (homodimerization disrupted in RTHS) [4]: CtBP1/CtBP2 | Rank (top 3 CtBP1/CtBP2 inhibitors identified by SICLOPPS) [4]: 3
